In ChEMBL document CHEMBL4513216, “Probing the Open Global Health Chemical Diversity Library for Multistage-Active Starting Points for Next-Generation Antimalarials” (ACS Infect Dis, 2020):

Test: Toxicity liver stage against HepG2, at 10uM
Type: cell-based
Parameters: test concentration 10 uM, cell line HepG2-A16-CD81EGFP
Conditions: human, HepG2-A16-CD81EGFP cells; read-out: INHIBITION
Procedure, shortened: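 Uninfected HepG2-A16-CD81EGFP cells, 3 × 10^3 per well, 1536-well, plated on prespotted compound at 10 μM final, parasite-free screening media added to match infected plates; puromycin 10 μM positive, DMSO 0.5% negative; run in parallel with 48 h PbLuc assay at 37 °C, 5% CO2; viability by CellTiter-Glo luminescence, normalized to controls.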

| Structure (SMILES) | cytotoxicity at 10 µM |
| --- | --- |
| CSc1ccc(NCC(=O)NCC(=O)N2CCCC2)cc1F | 2.63% |
| O=C(N[C@@H]1CN(Cc2ccc3[nH]ccc3c2)C[C@H]1O)c1cscn1 | -7.11% |
| CCn1ncc2c1C(COC)CN(Cc1ccc(F)cc1)C2 (configuration not stated) | 12.4% |
| c1cnc(N2CCc3onc(CN4CCOCC4)c3C2)cn1 | 14.1% |
| CCN1CCn2c(C)cnc2C12CCN(C(=O)c1ccco1)CC2 | 4.56% |
| Cc1nn(CC(=O)N2CCN(Cc3cnn(C)c3C)CC2)cc1Cl | -3.22% |
| Cc1occc1C(=O)N1CCc2c(CNc3ncccn3)cncc2C1 | -83.1% |
| Cc1nc(C2CCCN(C(=O)CCCn3ccnc3C)C2)no1 (configuration not stated) | -13.4% |
| COC(=O)c1ccoc1COC(=O)CCc1ccc(OC)c(OC)c1 | 5.27% |
| Cc1nc(C)c(C)c(N2C[C@@H](CN3CCCN(C)CC3)[C@@H](CO)C2)n1 | -10.4% |
| N#Cc1ccccc1N1CCN(C(=O)NCC(=O)N2CCCC2)CC1 | -1.55% |
| CC(=O)c1ccc(C(=O)Nc2ccnc(N(C)C)n2)cc1 | 2.49% |
| CC1CN(Cc2ccccc2)CCCN1CCCS(C)(=O)=O (configuration not stated) | 5.27% |
| CCCS(=O)(=O)N1CCC2(CC(=O)N(c3cnn(C)c3)C2)C1 (configuration not stated) | 4.59% |
| CC(C)N(CCNC(=O)c1[nH]nc2ccc(I)cc12)C(C)C | -41.1% |
| CC1(C)CC(N(Cc2ccccc2)Cc2cccnc2)CC(C)(C)N1 | 2.67% |
| Oc1nc(-c2cnccn2)nc2c1CCN(Cc1ccccn1)C2 | 1.51% |
| CC(=O)Nc1cccc(Cn2nc(C)nc2C)c1 | -3.19% |
| COCCC(=O)N1CC[C@@H](N2CCOCC2)[C@@H]1Cc1ccccc1 | -70.4% |
| COc1ncccc1CN1CCN(c2noc(C(C)C)n2)CC1 | 10.5% |
| Cn1cnnc1SCc1cc2c(cc1Br)OCO2 | 6.44% |

| Structure (SMILES) | cytotoxicity at 10 µM |
| --- | --- |
| C/C(NC(=O)c1cccs1)=C1\C(=O)C[C@@H]2[C@H]1C2(C)C | -1.18% |
| CCn1nc(C)c(C(=O)N2CCC(Nc3ccc(C)nn3)CC2)c1C | 4.13% |
| Cn1nc(CNC(=O)NCc2ccc(Cl)cc2)c2c1CCOC2 | 2.81% |
| O=C1CC2(CCN(Cc3cccs3)C2)CN1c1cccc(F)c1 (configuration not stated) | -148% |
| CN1CCOC(C(=O)Nc2nc(-c3ccc4c(c3)CCC4)n[nH]2)C1 (configuration not stated) | -7.53% |
| CC[C@H]1CN2CC[C@H]1C[C@@H]2CNCc1cccc(C#N)c1 | 5.96% |
| COc1ccc(N2CCCN(C(=O)Cc3csc(C)n3)CC2)cc1 | 3.91% |
| Cc1c(NC(=O)C(C)N(C)C)c(=O)n(-c2ccccc2)n1C (configuration not stated) | 1.11% |
| Cc1nn2cccnc2c1C(=O)N1CCCC(n2ccnc2C)C1 (configuration not stated) | -9.53% |
| CNS(=O)(=O)CC(=O)N1CCCc2cc(C(C)C)ccc21 | 11.8% |
| CC(C)NC(=O)CS(=O)(=O)Cc1coc(-c2ccc(F)cc2)n1 | -6.6% |
| Cc1nc(C)n(CC2CCCN(CCC(=O)N3CCCCC3)C2)n1 (configuration not stated) | 3.9% |
| CCc1nc(C2CCCN(C(=O)C(C)(C)NS(C)(=O)=O)C2)no1 (configuration not stated) | -12.1% |
| COc1ccc(C(=O)N2CCC(Oc3ccc(C)cc3)(C(=O)O)CC2)o1 | 9.68% |
| CCN(C)c1ncnc2c1CCN(C(=O)N1CCOCC1)CC2 | 0.223% |
| CNc1[nH]nc(N)c1C(=O)Nc1ccccc1 | 6.56% |
| O=C(Cn1cccnc1=O)NC(Cc1ccsc1)c1ccccn1 (configuration not stated) | -5.66% |
| Cn1ccnc1CN(Cc1cccnc1)CC1CCCO1 (configuration not stated) | 15.2% |
| O=C(NC1CCCc2nc(N3CCOCC3)ncc21)C1CCCCC1 (configuration not stated) | -19.9% |
| O=C(CCCc1nnc(-c2ccccc2)o1)N1CCN(CCO)CC1 | -6.31% |
| COCCN1C(=O)CO[C@H]2CN(Cc3ccccc3OC)C[C@H]21 | -1.52% |

| Structure (SMILES) | cytotoxicity at 10 µM |
| --- | --- |
| Cc1ccc(C(=O)N2CCCC2c2nnc3n2CCCCC3)s1 (configuration not stated) | -0.208% |
| Cc1cnn(CCNCc2nc(Cc3ccccc3)no2)c1 | -7.7% |
| CNC(=O)[C@@H]1C[C@@H](N)CN1C1CCN(Cc2ccccn2)CC1 | -53.5% |
| NCCc1c(-c2ccc(F)cc2)[nH][nH]c1=O | -1.3% |
| COc1c(CNCCC(=O)Nc2cccc(C)n2)c(C(C)C)nn1C | -1.17% |
| CCc1nc(C2CCCN2Cc2nnc(Cc3ccccc3)o2)no1 (configuration not stated) | -0.313% |
| Cc1cc(C)nc(N2CCC(C(=O)Nc3n[nH]c(C)n3)CC2)n1 | 8.78% |
| COCCN1CCN(Cc2cccc(C(=O)N(C)C)c2)CC1C (configuration not stated) | 5% |
| O=C(NC1COC2(CCN(CC3CCC3)CC2)C1)c1ccccn1 (configuration not stated) | -1.95% |
| Cc1csc(CCNC(=O)Nc2cc(C(F)(F)F)c[nH]c2=O)n1 | 8.13% |
| COCc1cc(NCc2cc(F)ccc2F)n2nccc2n1 | -2.32% |
| CC(NCc1cnc(N2CCOCC2)nc1)c1ccc(Cl)s1 (configuration not stated) | -4.9% |
| CC1CCN(S(=O)(=O)NCCCn2cncn2)CC1 | -4.91% |
| CC(Cn1ccnc1)NC(=O)Cc1ccc2c(c1)OCCO2 (configuration not stated) | -7.2% |
| CCc1nc(C)c(CN2CCOC(CCCC(C)C)C2)[nH]1 (configuration not stated) | -20% |
| CSC(C)C(=O)N(C)C1CCN(c2ccc(Cl)cc2)CC1 (configuration not stated) | 0.204% |
| COCCOCC(=O)N1C[C@@H]2CC[C@H](Oc3ccccc3F)[C@@H]2C1 | -1.96% |
| COCCN1CCCC2(CCC(=O)N2Cc2cccnc2)C1 (configuration not stated) | 4.32% |
| CC(C)=CCn1ncc(N2CCOCC2)cc1=O | -9.96% |
| O=C(c1cscn1)N1CCC2(CN(Cc3ccsc3)C2)C1 | 4.06% |
| Cc1nn(C)cc1S(=O)(=O)NCC(C)Cn1cc(Cl)cn1 (configuration not stated) | 0.197% |

| Structure (SMILES) | cytotoxicity at 10 µM |
| --- | --- |
| O=C(Nc1cccc(N2CCOCC2)c1)N[C@H](CO)c1ccccc1 | -8.1% |
| N#Cc1ccccc1CN1CCC(c2nccn2CC(N)=O)CC1 | -8.61% |
| CCN(CCn1cccn1)C(=O)CN1C(=O)OC[C@@H]1c1ccccc1 | -12.1% |
| CCOCCNCc1cc(O)c2cc(C)ccc2n1 | -2.04% |
| CC(C)CN1CCn2nc(CNc3ncnc4[nH]cnc34)cc2C1 | 6.88% |
| Cc1cc(CSCc2ccccn2)on1 | 7.69% |
| Cc1ccc(CN(CCN(C)C)Cc2ncc[nH]2)s1 | -10.5% |
| Cn1ccnc1CN(CCO)C(=O)c1nc2ccccc2s1 | 4.46% |
| COC(=O)Cn1c(=O)[nH]c2cn(-c3ccc(Br)cc3)c(=O)n21 | 1.4% |
| Cc1ccc(C)c2c(O)cc(CNCCNC(=O)C(C)C)nc12 | -8.14% |
| CC(C)c1cc(C(=O)N2CCN(CC3CC3)[C@@H]3CS(=O)(=O)C[C@@H]32)on1 | 3.05% |
| CCC(NC(=O)c1cc(NC(C)=O)ccc1Cl)c1cc(C)ccn1 (configuration not stated) | -16.5% |
| CCS(=O)(=O)NCCNc1c(C#N)cnc2c(C)cc(F)cc12 | -0.453% |
| CC1NC(=O)COC12CCN(C(=O)Cc1ccsc1)CC2 (configuration not stated) | -5.73% |
| CCOC(=O)CNC(=O)NCc1cccn1Cc1ccccc1C | 4.9% |
| O=S(=O)(Cc1ccccc1F)NC(CO)c1ccco1 (configuration not stated) | 6.6% |
| O=C(CCNc1ncc2c(n1)CCN2c1ccccc1)N1CCCC1 | 9.5% |
| COc1ccc(C(=O)N2C[C@@H](C(=O)O)[C@H](c3ccccc3)C2)c(C)c1 | 5.23% |
| O=C1CCC(C(=O)N2CCOC(Cc3cccc4ccccc34)C2)=NN1 (configuration not stated) | -3.86% |
